Source: PubChem BioAssay
Inconclusive results are not listed.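 How the source made its calls, unless noted: active means viability increase at or above a cutoff of the median across tested compounds plus 3 SD (cut at about 8.5% in these data, passing the limit was not always enough); inconclusive means some gains above the cutoff, reason not given; inactive means the rest.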

Tests used:
[1] = OD615 S. cerevisiae growth inhibition, permissive medium, pilot counter-assay, permissive growth control for S. cerevisiae lifespan shortening project (AID 705;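 active means growth inhibition above 25% in both replicates, a cutoff set 3 SD above the mean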); settings: OD615, 24 h, at 10 µM, active compounds read high
Procedure, shortened: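 Material: engineered DeaD yeast; compound dosing: one dose 10 µM, DMSO 0.25% final; measure: yeast growth inhibition indicated by reduced 24 h OD615; detection: OD615 turbidity read; incubation: cells pre-grown 4 h, then 24 h compound exposure, 30 °C humidified; medium: permissive synthetic complete medium with raffinose and galactose carbon sources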

[2] = Restrictive medium S. cerevisiae growth inhibition, OD615, pilot screen of yeast lifespan reduction project, restrictive growth control (AID 706;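 active means growth inhibition above a set limit, 3 SD over mean compound inhibition, in both replicates, cut at about 43% in these data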;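 further: modified DeaD lifespan yeast strain shifted to restrictive glucose medium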); settings: OD615, 48 h, at 10 µM, active compounds read high
Procedure, shortened: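 material = engineered S. cerevisiae DeaD strain | medium = glucose-based CSMM-D restrictive medium | times = 4 h pre-incubation, 48 h exposure at 30 °C | technique = OD615 absorbance reading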

[3] = viability gain of MRP-1-high H69AR cells under doxorubicin, pilot screen, MRP-1 activator project, CellTiter-Glo, duplicate (AID 807); settings: H69AR viability with doxorubicin, CellTiter-Glo luminescence; at 10 µM; active compounds read high;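 further: compound pretreatment 18-22 h then 72 h combined with doxorubicin; 0% = doxorubicin alone and 100% = vehicle without doxorubicin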
[4] = growth suppression of beta-catenin knockout HCT116, pilot screen, human colon tumor cells (AID 823;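 active means cell viability at or below a set limit in both duplicate runs, the limit being the all-compound median minus 4 SD, cut at about 23% in these data, passing the limit was not always enough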;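 further: 0% = wells killed by 20 µM Hyamine and 100% = untreated DMSO cell wells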); settings: CellTiter-Glo, 60 h, at 10 µM, active compounds read low
[5] = growth suppression of PTEN-deleted HCT116, pilot screen, cell-based, HCT116 clonal line, CellTiter-Glo (AID 824;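 active means viability at or below 27.92% in each of two runs, the all-compound median minus 4 SD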;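 further: 0% = 20 µM Hyamine control and 100% = vehicle cell control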); settings: 60 h, at 10 µM, active compounds read low
[6] = inhibitors of the yeast RAM network, pilot screen, dse1pr::URA3 reporter, 5-FOA selection (AID 869;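 active means inhibition over a set limit, the all-compound mean plus 3 SD, in both replicate runs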;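 further: 0% = DMSO wells with no growth and 100% = 10 µM 1-NA-PP1 with full growth; RAM network block rescues cells from 5-FOA so hits raise OD615 growth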); settings: S. cerevisiae dse1pr::URA3 5-FOA growth, OD615, 2 d; at 10 µM; active compounds read high; strain carries analog-sensitive mutant Cbk1 kinase
[7] = RAM signaling pathway blockade in yeast – S. cerevisiae, Pdr1DBD-CYC8 efflux-inhibited sensitized strain, primary screen (AID 1298;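 active means RAM network inhibition above 8.4% in each of two replicates, 3 SD over the compound average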;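 further: 0% = DMSO untreated cells without growth and 100% = 10 µM 1-NA-PP1 full growth; higher means more yeast growth rescued from 5-FOA killing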); settings: S. cerevisiae cbk1-as DSE1-URA3 strain, 5-FOA growth OD615, 2 d; at 50 µM; active compounds read high

Cc1nn(-c2ccc(Cl)cc2)c2sc(C(=O)N3CCN(C(=O)c4ccco4)CC3)cc12
inactive: growth inhibition [1] -4.13% | growth inhibition [2] -10.7% | viability increase [3] -5.55% | viability [4] 89.3% | viability [5] 82.5% | inhibition [6] 2% | RAM network inhibition [7] 2.13%

N#CCCN1CCN(S(=O)(=O)c2ccc(S(=O)(=O)NC3CC3)cc2)CC1
inactive: growth inhibition [1] -10.4% | growth inhibition [2] -5.2% | viability increase [3] 0.24% | viability [4] 103% | viability [5] 99.6% | inhibition [6] 0.68% | RAM network inhibition [7] 3.16%

COc1ccccc1NC(=O)C1=C(C)NC(=O)NC1c1ccccc1F (configuration not stated)
inactive: growth inhibition [1] -7.88% | growth inhibition [2] -13.5% | viability increase [3] -0.75% | viability [4] 99.2% | viability [5] 107% | inhibition [6] 1.82% | RAM network inhibition [7] 2.41%

c1ccc(-c2noc(CN3CCN(c4ccccc4)CC3)n2)cc1
inactive: growth inhibition [1] -8.41% | growth inhibition [2] 2.94% | viability increase [3] -2.27% | viability [4] 94.5% | viability [5] 97.3% | inhibition [6] 0.125% | RAM network inhibition [7] 3.29%

Cn1c(=O)c2c(SC3CCCC3)nc(C3CC3)nc2n(C)c1=O
inactive: growth inhibition [1] 3.3% | growth inhibition [2] -9.07% | viability increase [3] 1.43% | viability [4] 91% | viability [5] 86.3% | inhibition [6] 2.54% | RAM network inhibition [7] 2.78%

O=C(Oc1ccnc2cc(Cl)ccc12)N1CCOCC1
inactive: growth inhibition [1] -4.51% | growth inhibition [2] 5.71% | viability increase [3] -3.29% | viability [4] 87.3% | viability [5] 87.8% | inhibition [6] 1.1% | RAM network inhibition [7] 7.61%

COc1ccc(N2C(=O)CCC(C(=O)Nc3ccccn3)C2c2ccc(OC)c(OC)c2)cc1 (configuration not stated)
inactive: growth inhibition [1] 0.15% | growth inhibition [2] -9.93% | viability increase [3] -0.12% | viability [4] 96.2% | viability [5] 96.9% | inhibition [6] 1.64% | RAM network inhibition [7] 0.04%

Nc1nc(SCc2ccc(Cl)cc2)ns1
inactive: growth inhibition [1] 10.4% | growth inhibition [2] 7.05% | viability increase [3] 1.03% | viability [4] 98.4% | viability [5] 89.2% | inhibition [6] 0.695% | RAM network inhibition [7] 0.78%

CC(=O)NC(CCS(C)(=O)=O)C(=O)Nc1cccc(Cl)c1Cl (configuration not stated)
inactive: growth inhibition [1] -2.35% | growth inhibition [2] -13.9% | viability increase [3] -4.63% | viability [4] 101% | viability [5] 97% | inhibition [6] 2.29% | RAM network inhibition [7] -0.83%

O=C(C1CC(c2ccc(F)cc2)=NO1)N1CCN(c2ccccc2)CC1 (configuration not stated)
inactive: growth inhibition [1] 1.07% | growth inhibition [2] -3.47% | viability increase [3] -0.13% | viability [4] 99.1% | viability [5] 95.6% | inhibition [6] 1.23% | RAM network inhibition [7] 3.67%

NC(=O)SCC(=O)Nc1ccc(Cl)c(Cl)c1
inactive: growth inhibition [1] -0.33% | growth inhibition [2] 4.16% | viability increase [3] -7.83% | viability [4] 38% | viability [5] 42.8% | inhibition [6] 2.52% | RAM network inhibition [7] 4.56%

O=C(Nc1ccc(N2CCN(C(=O)c3ccccc3)CC2)c(Cl)c1)c1ccco1
inactive: growth inhibition [1] 4.29% | growth inhibition [2] 14.1% | viability increase [3] -3.69% | viability [4] 67% | viability [5] 75.9% | inhibition [6] 3.31% | RAM network inhibition [7] 5.57%

Cc1nn(-c2ccccc2)c2c1C(c1ccccc1)C(C#N)=C(N)O2 (configuration not stated)
inactive: growth inhibition [1] -13.1% | growth inhibition [2] -12.2% | viability increase [3] -2.62% | viability [4] 91.3% | viability [5] 87.8% | inhibition [6] 2.24% | RAM network inhibition [7] 10.5%

Nc1ccc(C(=O)c2ccc3c(c2)OCCO3)cc1N
inactive: growth inhibition [1] 4.75% | growth inhibition [2] 6.96% | viability increase [3] -6.58% | viability [4] 102% | viability [5] 97.5% | inhibition [6] 0.375% | RAM network inhibition [7] 4.41%

COc1ccc(-n2ncc3c(N4CCN(c5cc(C)ccc5C)CC4)ncnc32)cc1
inactive: growth inhibition [1] -8.7% | growth inhibition [2] 4.27% | viability increase [3] -4.46% | viability [4] 61.3% | viability [5] 68% | inhibition [6] 2.01% | RAM network inhibition [7] 3.49%

COc1cccc(-c2nc(CS(=O)CC(=O)NCc3ccccc3Cl)c(C)o2)c1 (configuration not stated)
inactive: growth inhibition [1] -0.545% | growth inhibition [2] 5.44% | viability increase [3] -3.78% | viability [4] 92.4% | viability [5] 91.9% | inhibition [6] 0.79% | RAM network inhibition [7] 10%

COc1ccc(NC(=O)C(CC(=O)O)Cc2ccccc2)cc1 (configuration not stated)
inactive: growth inhibition [1] -17% | growth inhibition [2] -9.36% | viability increase [3] -0.09% | viability [4] 102% | viability [5] 97.9% | inhibition [6] 1.62% | RAM network inhibition [7] 5.61%

Cc1ccccc1OCc1nc(-c2ccc(-n3cccc3)cc2)no1
inactive: growth inhibition [1] -22.8% | growth inhibition [2] -18.9% | viability increase [3] -0.53% | viability [4] 81.3% | viability [5] 84% | inhibition [6] 2% | RAM network inhibition [7] 5.61%

COc1ccc(Cl)cc1NC(=O)C1CSC(c2ccncc2)=N1 (configuration not stated)
inactive: growth inhibition [1] 1.68% | growth inhibition [2] -12.2% | viability increase [3] -8.24% | viability [4] 65.2% | viability [5] 61.5% | inhibition [6] 0.41% | RAM network inhibition [7] 5.11%

O=C(NCCNC(=O)c1ccc(Br)o1)c1ccc(Br)o1
inactive: growth inhibition [1] -7.92% | growth inhibition [2] 4.26% | viability increase [3] 1.39% | viability [4] 99.1% | viability [5] 105% | inhibition [6] 0.39% | RAM network inhibition [7] 0.1%

COc1ccc(OC)c(N(CC(=O)NC2CC2)S(=O)(=O)c2ccc(C)cc2)c1
inactive: growth inhibition [1] -13.6% | growth inhibition [2] -20.4% | viability increase [3] -0.94% | viability [4] 96.1% | viability [5] 93.2% | inhibition [6] 0.73% | RAM network inhibition [7] 3.7%

COc1ccc(-c2cc(C(F)(F)F)n3nc(C(=O)N4CCCC4)cc3n2)cc1
inactive: growth inhibition [1] -5.39% | growth inhibition [2] -2.34% | viability increase [3] -3.39% | viability [4] 93.9% | viability [5] 84.7% | inhibition [6] 1.71% | RAM network inhibition [7] 7.1%

O=C(Nc1sc2c(c1C(=O)O)CCCCC2)c1ccco1
inactive: growth inhibition [1] -3.7% | growth inhibition [2] -9.4% | viability increase [3] -1.32% | viability [4] 88.7% | viability [5] 78.5% | inhibition [6] -0.91% | RAM network inhibition [7] -1.46%

O=C(C1CCN(S(=O)(=O)c2cccc3cccnc23)CC1)N1CCN(Cc2ccccc2)CC1
inactive: growth inhibition [1] 8.83% | growth inhibition [2] 5.8% | viability increase [3] 0.23% | viability [4] 105% | viability [5] 99.5% | inhibition [6] -0.39% | RAM network inhibition [7] 1.71%

Cc1cc(C(=O)NCC2CCCO2)n(-c2ccccc2)n1 (configuration not stated)
inactive: growth inhibition [1] -0.68% | growth inhibition [2] -2.33% | viability increase [3] -1.22% | viability [4] 100% | viability [5] 103% | inhibition [6] 0.28% | RAM network inhibition [7] 2.07%

COc1cccc(-c2nc(CS(=O)CC(=O)NC3CCCC3)c(C)o2)c1 (configuration not stated)
inactive: growth inhibition [1] -7.39% | growth inhibition [2] 1.47% | viability increase [3] -2.4% | viability [4] 90.3% | viability [5] 95.6% | inhibition [6] 1.09% | RAM network inhibition [7] 1.25%

CCN1CCn2c3c(c4cc(C)ccc42)CCCC31 (configuration not stated)
inactive: growth inhibition [1] -4.94% | growth inhibition [2] -6.53% | viability increase [3] -2.11% | viability [4] 80.1% | viability [5] 74.9% | inhibition [6] 0.895% | RAM network inhibition [7] 0.21%

Cc1cc2oc3c(c(=O)c2cc1C)C(c1ccc(F)cc1)N(CCCN1CCOCC1)C3=O (configuration not stated)
inactive: growth inhibition [1] 4.43% | growth inhibition [2] -11.3% | viability increase [3] -2.77% | viability [4] 98.5% | viability [5] 96% | inhibition [6] 1.74% | RAM network inhibition [7] 1.83%

C=C(C)Cn1c(C2CC(=O)N(Cc3ccccc3)C2)nc2ccccc21 (configuration not stated)
inactive: growth inhibition [1] -0.245% | growth inhibition [2] -1.79% | viability increase [3] -1.95% | viability [4] 97.1% | viability [5] 93.2% | inhibition [6] 1.46% | RAM network inhibition [7] 2.18%

COc1ccc(-n2c(=O)c3ccccc3n(CC(=O)NC3CCCC3)c2=O)c(OC)c1
inactive: growth inhibition [1] -4.38% | growth inhibition [2] -22% | viability increase [3] -0.98% | viability [4] 98.2% | viability [5] 96.2% | inhibition [6] 2.04% | RAM network inhibition [7] 3.21%

O=C(Nc1nccs1)C1CCN(S(=O)(=O)c2cccnc2)CC1
inactive: growth inhibition [1] -4.93% | growth inhibition [2] 3.12% | viability increase [3] -0.26% | viability [4] 102% | viability [5] 101% | inhibition [6] 0.905% | RAM network inhibition [7] -0.78%

COc1ccc(NCCNc2ccc(OC)cc2)cc1
inactive: growth inhibition [1] 5.4% | growth inhibition [2] 7.97% | viability increase [3] -0.82% | viability [4] 58.9% | viability [5] 59.5% | inhibition [6] 0.6% | RAM network inhibition [7] 6.32%

Cc1ccc(-n2ncc3c(N4CCC5(CC4)OCCO5)ncnc32)c(C)c1
inactive: growth inhibition [1] 1.21% | growth inhibition [2] 6.06% | viability increase [3] -7.95% | viability [4] 80.3% | viability [5] 83.8% | inhibition [6] 0.765% | RAM network inhibition [7] -1.04%

CC(CCc1ccccc1)C(=O)NO (configuration not stated)
inactive: growth inhibition [1] -6.16% | growth inhibition [2] -10.5% | viability increase [3] -3.84% | viability [4] 95.6% | viability [5] 91.6% | inhibition [6] 0.87% | RAM network inhibition [7] 1.5%

Cc1ccc2nc(NC(=O)c3ccc(Cl)s3)sc2c1
inactive: growth inhibition [1] -17.2% | growth inhibition [2] -14.8% | viability increase [3] -6.45% | viability [4] 64.5% | viability [5] 63% | inhibition [6] 1.35% | RAM network inhibition [7] 2.06%

O=C(Cn1cc2c(n1)CCCC2)NCc1cccs1
inactive: growth inhibition [1] -4.03% | growth inhibition [2] -3.48% | viability increase [3] -0.37% | viability [4] 105% | viability [5] 93% | inhibition [6] 1.2% | RAM network inhibition [7] 0.81%
